Assay results published in ChEMBL document CHEMBL2311405, “Synthesis and biological evaluation of indenoisoquinolines that inhibit both tyrosyl-DNA phosphodiesterase I (Tdp1) and topoisomerase I (Top1)” (J Med Chem, 2013).
Calls of active or inactive are those of the source. The calls are words filed in the database; no cut-off is given here.

Tests used:
SF-539 = test: Growth inhibition of human SF539 cells; format: functional
How it was run: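 Human cancer cell line panel, compounds tested at concentrations up to 10 μM. GI50 per cell line is the mean of two determinations where a standard error is given, otherwise from one determination.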

SN12C = test: Growth inhibition of human SN12C cells; format: functional
UACC-62 = test: Growth inhibition of human UACC62 cells; format: functional
HCT-116 = test: Growth inhibition of human HCT116 cells; format: functional
HOP-62 = test: Growth inhibition of human HOP62 cells; format: functional
[1] = biological target: T1, DNA topoisomerase 1 (Homo sapiens) (UniProt P11387); test: Inhibition of recombinant Top1 (unknown origin) using 3'-[32P]-end-labeled 117 bp oligonucleotide as substrate after 20 mins by SDS-PAGE analysis relative to 1 uM camptothecin
T1 sequence (whole entry): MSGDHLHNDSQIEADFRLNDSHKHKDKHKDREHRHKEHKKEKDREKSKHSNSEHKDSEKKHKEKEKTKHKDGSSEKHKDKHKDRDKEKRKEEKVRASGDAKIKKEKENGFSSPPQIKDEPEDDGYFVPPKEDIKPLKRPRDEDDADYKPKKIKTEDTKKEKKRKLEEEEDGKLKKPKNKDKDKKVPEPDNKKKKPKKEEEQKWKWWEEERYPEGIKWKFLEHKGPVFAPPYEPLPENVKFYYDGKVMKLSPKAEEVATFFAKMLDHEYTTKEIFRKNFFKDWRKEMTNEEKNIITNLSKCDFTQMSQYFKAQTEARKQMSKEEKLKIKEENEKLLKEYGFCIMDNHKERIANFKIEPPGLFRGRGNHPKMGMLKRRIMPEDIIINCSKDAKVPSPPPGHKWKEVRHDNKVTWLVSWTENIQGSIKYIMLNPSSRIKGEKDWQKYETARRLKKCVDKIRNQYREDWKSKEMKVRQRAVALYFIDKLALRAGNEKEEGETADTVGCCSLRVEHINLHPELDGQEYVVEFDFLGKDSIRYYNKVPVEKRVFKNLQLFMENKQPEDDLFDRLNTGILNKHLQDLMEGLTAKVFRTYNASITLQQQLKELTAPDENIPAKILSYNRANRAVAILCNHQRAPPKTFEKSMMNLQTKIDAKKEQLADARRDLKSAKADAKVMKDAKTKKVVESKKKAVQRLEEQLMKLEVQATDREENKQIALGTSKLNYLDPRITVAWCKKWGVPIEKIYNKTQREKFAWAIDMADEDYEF

MDA-MB-435 = test: Growth inhibition of human MDA-MB-435 cells; format: functional
DU-145 = test: Growth inhibition of human DU145 cells; format: functional
OVCAR-3 = test: Growth inhibition of human OVCAR3 cells; format: functional
[2] = biological target: T1, DNA topoisomerase 1 (Homo sapiens); test: Inhibition of recombinant Top1 (unknown origin) using 3'-[32P]-end-labeled 117 bp oligonucleotide as substrate assessed as suppression of DNA cleavage at 100 uM by SDS-PAGE analysis
How it was run: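 3′-[32P]-end-labeled 117-bp DNA at 2 nM incubated with recombinant Top1 at 25 °C for 20 min across a range of compound concentrations. Stopped with SDS (0.5% final) plus formamide loading dye, then 20% denaturing PAGE. Dried gels were phosphorimaged.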

[3] = biological target: T1, DNA topoisomerase 1 (Homo sapiens); test: Inhibition of recombinant Top1 (unknown origin) using 3'-[32P]-end-labeled 117 bp oligonucleotide as substrate after 20 mins by SDS-PAGE analysis relative to 1 uM MJ-3-65
[4] = biological target: Tyrosyl-DNA phosphodiesterase 1 (Homo sapiens, UniProt Q9NUW8); test: Inhibition of recombinant Tdp1 (unknown origin) using 5'-[32P]-labeled single-stranded DNA oligonucleotide containing 3'-phosphotyrosine as substrate after 15 mins by PAGE analysis
Chain of Tyrosyl-DNA phosphodiesterase 1 (Q9NUW8 whole entry): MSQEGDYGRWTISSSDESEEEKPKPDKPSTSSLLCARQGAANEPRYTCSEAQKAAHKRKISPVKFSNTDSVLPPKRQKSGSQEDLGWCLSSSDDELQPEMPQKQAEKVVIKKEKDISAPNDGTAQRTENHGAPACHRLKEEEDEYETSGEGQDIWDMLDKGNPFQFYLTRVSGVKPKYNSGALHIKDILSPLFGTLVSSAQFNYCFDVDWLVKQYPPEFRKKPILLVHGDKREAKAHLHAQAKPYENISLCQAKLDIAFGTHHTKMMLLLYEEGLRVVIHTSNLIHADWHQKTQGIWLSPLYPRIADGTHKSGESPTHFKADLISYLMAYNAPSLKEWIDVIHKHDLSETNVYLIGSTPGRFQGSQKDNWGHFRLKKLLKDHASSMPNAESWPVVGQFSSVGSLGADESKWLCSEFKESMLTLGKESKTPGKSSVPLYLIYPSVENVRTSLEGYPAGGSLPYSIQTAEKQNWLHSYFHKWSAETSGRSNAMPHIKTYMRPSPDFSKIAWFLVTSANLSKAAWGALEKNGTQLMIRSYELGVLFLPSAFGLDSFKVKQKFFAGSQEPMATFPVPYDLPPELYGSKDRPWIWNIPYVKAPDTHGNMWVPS

SMILES | GI50 (SF-539) [nM] | GI50 (SN12C) [nM] | GI50 (UACC-62) [nM] | GI50 (HCT-116) [nM] | GI50 (HOP-62) [nM] | inhibition [1] | GI50 (MDA-MB-435) [nM] | GI50 (DU-145) [nM] | GI50 (OVCAR-3) [nM] | inhibition [2] | inhibition [3] | IC50 [4] [nM]
COc1ccc2c(c1)C(=O)c1c-2n(CCCN)c(=O)c2cc([N+](=O)[O-])ccc12 | < 10 | < 10 | < 10 | < 10 | < 10 | Active | – | – | – | – | – | –
COc1ccc2c(c1)-c1c(c3ccc([N+](=O)[O-])cc3c(=O)n1CCCn1ccnc1)C2=O | < 10 | < 10 | < 10 | < 10 | < 10 | – | 30 | < 10 | 30 | inactive | Active | –
COc1cccc2c1-c1c(c3ccc([N+](=O)[O-])cc3c(=O)n1CCCN)C2=O | – | – | – | – | – | Active | – | – | – | – | – | –
CN(C)CCCn1c2c(c3ccc(C#N)cc3c1=O)C(=O)c1cc3c(cc1-2)OCO3 | – | – | – | – | – | – | – | – | – | Active | – | > 111000
COc1ccc2c(c1)C(=O)c1c-2n(CCCN(C)C)c(=O)c2cc(I)ccc12 | – | – | – | – | – | – | – | – | – | Active | Active | –
